Reference: ChEMBL document CHEMBL4052792, “3-Hydroxykynurenine, a Tryptophan Metabolite Generated during the Infection, Is Active Against Trypanosoma cruzi” (ACS Med Chem Lett, 2017)

Legend:
[1] = test system: Trypanosoma cruzi; assay: Trypanocidal activity against Trypanosoma cruzi Tulahuen trypomastigotes infected in mouse whole blood assessed as increase in parasite death at 0.2 uM by trypan blue assay; format: functional; conditions: TDE = time-dependent effect
[2] = test system: Trypanosoma cruzi; assay: Trypanocidal activity against Trypanosoma cruzi Tulahuen trypomastigotes assessed as reduction in parasites after 72 hrs by trypan blue assay; format: functional
How it was run: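 Bloodstream trypomastigotes were incubated at 37 °C in culture medium alone or with increasing doses for 24, 48 and 72 h. Parasite death was scored as percentage by trypan blue exclusion. Results are means ± SD of three independent experiments.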

[3] = test system: Trypanosoma cruzi; assay: Reduction of mitochondrial membrane potential in Trypanosoma cruzi Tulahuen trypomastigotes after 24 hrs by Rh123/PI staining-based flow cytometric analysis; format: functional
How it was run: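 Trypomastigotes were treated with 3-HK for 24 h at 37 °C, then incubated with PI plus Rh123. Rh123 fluorescence was read by flow cytometry in PI-negative (live) parasites. The depolarized fraction was taken as the low-fluorescence M2 population. Index of variation = (treated median − control median)/control median. Three experiments were run.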

[4] = test system: Trypanosoma cruzi; assay: Trypanocidal activity against Trypanosoma cruzi Tulahuen amastigotes infected in BALB/C mouse bone marrow derived macrophages assessed as endocytic index at 0.2 uM treated for 24 hrs followed by compound washout measured after 48 hrs by immunofluorescence assay (reference value: 213.66 +/- 58.79); format: functional
[5] = test system: Trypanosoma cruzi; assay: Trypanocidal activity against Trypanosoma cruzi Tulahuen amastigotes infected in BALB/C mouse bone marrow derived macrophages assessed as endocytic index at 200 uM treated for 24 hrs followed by compound washout measured after 48 hrs by immunofluorescence assay (reference value: 213.66 +/- 58.79); format: functional
[6] = test system: Trypanosoma cruzi; assay: Trypanocidal activity against Trypanosoma cruzi Tulahuen amastigotes infected in BALB/C mouse bone marrow derived macrophages assessed as endocytic index at 400 uM treated for 24 hrs followed by compound washout measured after 48 hrs by immunofluorescence assay (reference value: 213.66 +/- 58.79); format: functional
[7] = test system: Trypanosoma cruzi; assay: Trypanocidal activity against Trypanosoma cruzi Tulahuen amastigotes infected in BALB/C mouse bone marrow derived macrophages assessed as reduction intracellular parasite growth after 24 hrs by immunofluorescence assay; format: functional, cell-based
How it was run: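 Macrophages were infected with trypomastigotes and treated with 3-HK for 24 h. Immunofluorescence counts were made at 72 h post-infection. Intracellular parasites per 200 cells were expressed relative to medium-treated cultures, and infected cells were counted among 200 macrophages. Data are means ± SD of four independent experiments.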

[8] = Cytotoxicity against BALB/C mouse BMDM assessed as reduction in cell viability at 0.2 to 2000 uM after 24 hrs by trypan blue exclusion assay; format: cell-based
How it was run: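 Mammalian cells (human PBMC, Swan 71, Jurkat; bone marrow-derived macrophages; J774) were exposed to 3-HK at 0.2 to 2000 μM for 24 h. Viability was then scored by trypan blue exclusion.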

[9] = Induction of apoptosis in BALB/C mouse BMDM assessed as cells with hypodiploid DNA content at 4000 uM after 24 hrs by FITC/propidium iodide staining based flow cytometric analysis (reference value: 29.9%); format: functional
[10] = test system: Candida albicans; assay: Antimicrobial activity against Candida albicans ATCC10231 after 10 to 20 hrs; format: functional

With `Nc1c(O)cccc1C(=O)C[C@H](N)C(=O)O` the Activity [1] was “Tde”, the IC50 [2] was 20 to 200 µM and the Activity [3] was “Dose-dependent effect”. The Activity [4] was 67.61, the Activity [5] was 51.43 and the Activity [6] was 89.81. For the same compound, the IC50 [7] was 0.2 µM, the Activity [8] was “Non-Toxic” and the Activity [9] was 30.9%. It also gave an IC50 [10] of 30 to 137 µM.
